Results taken from paper PMC13022283 (Scientific Reports, 2026).
“Also recorded” adds a separate entry of the source.

Columns and labels:
h-NTPDase1 = molecular target: T1, h-NTPDase1 (Homo sapiens, UniProt P49961); assay: h-NTPDase activity assay; assay type: biochemical; details: for inhibition at 100 µM: read-out: % Inhibition h-NTPDase1
T1 sequence (P49961 1-510): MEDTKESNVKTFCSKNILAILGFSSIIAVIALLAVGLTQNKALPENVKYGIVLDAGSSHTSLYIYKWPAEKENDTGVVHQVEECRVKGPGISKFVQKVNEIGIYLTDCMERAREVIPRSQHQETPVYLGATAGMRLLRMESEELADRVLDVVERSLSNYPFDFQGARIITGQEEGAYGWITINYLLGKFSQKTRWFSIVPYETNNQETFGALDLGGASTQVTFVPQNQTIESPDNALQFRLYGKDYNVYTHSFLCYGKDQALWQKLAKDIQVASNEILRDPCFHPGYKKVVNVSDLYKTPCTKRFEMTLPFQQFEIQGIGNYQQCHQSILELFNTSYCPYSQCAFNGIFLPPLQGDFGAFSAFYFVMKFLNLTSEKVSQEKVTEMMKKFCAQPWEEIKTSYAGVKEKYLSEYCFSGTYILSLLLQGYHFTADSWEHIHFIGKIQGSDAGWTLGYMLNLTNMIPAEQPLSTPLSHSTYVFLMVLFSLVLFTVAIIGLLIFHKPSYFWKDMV

h-e5’NT = molecular target: T2, h-e5’NT (Homo sapiens, UniProt P21589); assay: h-e5’NT activity assay; assay type: biochemical; details: for inhibition at 100 µM: read-out: % Inhibition h-e5’NT
T2 sequence (P21589 27-574): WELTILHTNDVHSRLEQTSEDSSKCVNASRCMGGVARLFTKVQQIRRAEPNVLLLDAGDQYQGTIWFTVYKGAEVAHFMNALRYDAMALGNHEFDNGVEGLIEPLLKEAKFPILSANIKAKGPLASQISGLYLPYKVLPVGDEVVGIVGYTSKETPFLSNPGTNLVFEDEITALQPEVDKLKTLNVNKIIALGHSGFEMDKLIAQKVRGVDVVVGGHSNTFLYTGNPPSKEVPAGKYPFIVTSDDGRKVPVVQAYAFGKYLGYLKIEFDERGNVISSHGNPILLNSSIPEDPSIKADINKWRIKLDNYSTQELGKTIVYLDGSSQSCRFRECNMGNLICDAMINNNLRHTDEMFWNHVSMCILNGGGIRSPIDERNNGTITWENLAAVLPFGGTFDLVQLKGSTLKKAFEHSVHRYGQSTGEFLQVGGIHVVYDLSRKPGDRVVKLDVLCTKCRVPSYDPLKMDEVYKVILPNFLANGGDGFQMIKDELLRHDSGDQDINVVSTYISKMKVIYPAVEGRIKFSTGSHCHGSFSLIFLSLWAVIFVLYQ
How it was run: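 Human ecto-5′-nucleotidase from transfected COS-7 cells was pre-incubated 10 min at 37 °C with compound (0.1 mM final) in 50 mM Tris–HCl with MgCl₂ and CaCl₂, pH 7.4. The reaction was started with AMP (2 mM solution as added) and run 20 min at 37 °C. Released phosphate was detected with malachite green at 630 nm, in triplicate.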

[1] = tested on: A549 human lung carcinoma cells; assay: Fluorescence microscopy of treated cells; assay type: cell-based; details: A549, 10 μM, 24 h incubation
h-NTPDases = assay: h-NTPDase activity assay, all four isoenzymes; assay type: biochemical, human
How it was run: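 Human NTPDase1, -2, -3 or -8 came from COS-7 cells transfected with plasmids via Lipofectamine, harvested at 44–48 h, sonicated and cleared of nuclei, with protein measured by Bradford. Enzyme per well was 12, 37, 43 or 63 ng respectively. Compound (0.1 mM final) was pre-incubated 10 min at 37 °C in 50 mM Tris–HCl, 5 mM CaCl2, pH 7.4. The reaction was started with ATP (100 µM), run 15 min, and stopped with malachite green; Pi was read at 630 nm.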

[2] = tested on: MCF-7 breast cancer cells; assay: MTT assay; assay type: cell-based, human; details: MCF-7, 100 μM, 24 h, 100 µM

Compound	IC50 (h-NTPDase1) [nM]	inhibition at 100 µM (h-NTPDase1) [%]	inhibition at 100 µM (h-e5’NT) [%]	IC50 (h-e5’NT) [nM]	cytotoxicity seen in bright-field images [1]	activity against all four h-NTPDase isoenzymes (h-NTPDases)	% Viability [2] [%]
O=C(NCc1ccc(F)cc1)c1ccc2ncccc2c1 [Compound 4b, N-(4-fluorobenzyl)quinoline-6-carboxamide]	3460 ± 490	68.9	37	–	–	–	–
Cc1ccc(CNC(=O)c2ccc3ncccc3c2)cc1 [Compound 4c, N-(4-methylbenzyl)quinoline-6-carboxamide]	6130 ± 640	57.7	50.7	190 ± 10	–	–	–
O=C(Nc1c(F)cccc1F)c1ccc2ncccc2c1 [Compound 4d, N-(2,6 difluorophenyl)quinoline-6-carboxamide]	–	76.1	35.6	–	no signs of cytotoxicity	–	–
O=C(Nc1ccc(F)cc1F)c1ccc2ncccc2c1 [Compound 4e, N-(2,4 difluorophenyl)quinoline-6-carboxamide]	–	32.6	66.9	540 ± 90	–	poor activity; also recorded: inactive	–
O=C(Nc1ccccn1)c1ccc2ncccc2c1 [Compound 4g, N-(pyridin-2-yl)quinoline-6-carboxamide]	610 ± 90	58.5	82	340 ± 70	–	–	–
O=C(Nc1ccccc1I)c1ccc2ncccc2c1 [Compound 4h, N-(2-iodophenyl)quinoline-6-carboxamide]	–	18.4	87	390 ± 100	–	–	–
O=C(Nc1ccc(I)cc1)c1ccc2ncccc2c1 [Compound 4k, N-(4-Iodophenyl)quinoline-6-carboxamide]	–	33.8	28.4	–	–	poor activity	43.1
Cc1ccc(F)cc1NC(=O)c1ccc2ncccc2c1 [Compound 4l, N-(5-fluoro 2-methylphenyl)quinoline-6-carboxamide]	–	32.4	61	470 ± 260	–	poor activity	–
